Assay results of several laboratories.
Lines come from different studies, so protocols differ.
Target: Vascular endothelial growth factor receptor 2 (KDR, Homo sapiens, UniProt P35968)

CC1CCCN1c1nccc(-c2cnn3ncccc23)n1 (stereo not shown) — remaining binding (binding; 1 µM): 100%
O=C(NCC1CCOCC1)c1n[nH]cc1NC(=O)c1c(F)cccc1F — remaining binding (binding, competition with immobilised ligand; 1 µM): 82%
O=C(Nc1cnc(Oc2ccc(F)cc2)nc1)N1CCc2ncccc2[C@@H]1c1ccc(F)cc1 — remaining binding (cell-free assay, competition with immobilised ligand; 1 µM): 88%
C[C@H]1CCN(c2nccc(-c3cnn4ncccc34)n2)C1 — remaining binding (binding; 1 µM): 92%
COC(=O)Nc1nc2ccc(C(=O)c3ccccc3)cc2[nH]1 — remaining binding (cell-free assay, competition with immobilised ligand; 10 µM): 30%
Nc1cnc(N2CCc3cc(S(=O)(=O)Nc4c(F)cc(Cl)cc4F)cc(N4CCCC4=O)c32)nc1 — remaining binding (cell-free assay, competition with immobilised ligand; 1 µM): 81%
C[C@@H]1CN(c2ccc3ncc(-c4ccc5[nH]nc(C6CC6)c5c4)n3n2)C[C@H](C)O1 — remaining binding (binding, competition with immobilised ligand; 50 nM): 86%
Cc1cnc(Nc2ccc(C(=O)N3CCC(N4CCCC4)CC3)cc2)nc1-c1cc2ccccc2s1 — remaining binding (binding, competition with immobilised ligand; 1 µM): 4.3%
N[C@H]1CCN(c2nccc(-c3cnn4ncccc34)n2)C1 — remaining binding (binding; 1 µM): 100%
COc1cnc(Nc2cccc(S(N)(=O)=O)c2)nc1N1CCN(c2ccccc2)C(=O)C1 — remaining binding (binding, competition with immobilised ligand; 1 µM): 100%
O=C(NCCCN1CCOCC1)c1ccc(Nc2ncc(Cl)c(-c3ccc(Cl)s3)n2)cc1 — remaining binding (binding, competition with immobilised ligand; 1 µM): 13%
Cc1cnn2ncc(-c3ccnc(N(C)C)n3)c2c1 — remaining binding (binding; 1 µM): 96%
FC(F)(F)Oc1cccc(-c2cnc3ccc(-c4ccncc4)nn23)c1 — remaining binding (cell-free assay, competition with immobilised ligand; 5 µM): 18%
CN(C)C(=O)Cn1cc(-c2nc(C3(c4ccc(-c5cnc(N)nc5)cc4)CC3)no2)cn1 — remaining binding (cell-free assay, competition with immobilised ligand; 1 µM): 70%
CC(C)(C)c1ccc(-c2nc(CBr)nn2-c2cccc(O)c2)cc1 — remaining binding (cell-free assay, competition with immobilised ligand; 10 µM): 83%
N#CC1(c2ccccn2)CCN(Cc2cc(C(=O)N3CCCC3)c(=O)n3ccccc23)CC1 — remaining binding (cell-free assay, competition with immobilised ligand; 1 µM): 92%
F[C@@H]1CCN(c2nccc(-c3cnn4ncccc34)n2)C1 — remaining binding (binding; 1 µM): 100%
O=C(c1ccc(Nc2nccc(-c3cc4ccccc4s3)n2)cc1)N1CCC(N2CCCC2)CC1 — remaining binding (binding, competition with immobilised ligand; 1 µM): 47%
COCCOc1nc(-c2ccc(Cl)nc2)nc2c1CN(C(=O)c1ncn3ccccc13)CC2 — remaining binding (cell-free assay, competition with immobilised ligand; 0.1 µM): 100%
c1cncc(-c2cccc(Nc3nccc(NC4CCCCC4)n3)c2)c1 — remaining binding (binding, competition with immobilised ligand; 10 µM): 69%
CO[C@@H](C)c1c(Nc2ccc([C@@H](N(C)C(=O)C3CCS(=O)(=O)CC3)C(F)(F)F)cc2)cnc2cc(Cl)nn12 — remaining binding (cell-free assay, competition with immobilised ligand; 1 µM): 95%
COc1ncc2cc3ccccc3nc2c1C#N — remaining binding (cell-free assay, competition with immobilised ligand; 5 µM): 100%
N#Cc1ccccc1CSc1nnc2c(n1)[nH]c1ccccc12 — remaining binding (binding, competition with immobilised ligand; 10 µM): 95%
CN(C)c1nccc(-c2cnc3ncccn23)n1 — remaining binding (binding; 1 µM): 90%
CCC(=O)N[C@@H]1CC[C@H](C(=O)N(C)c2ccc(-c3nc4ccccc4o3)cc2)C1 — remaining binding (cell-free assay, competition with immobilised ligand; 1 µM): 77%
